Assays:
[1] = target: Myosin light chain kinase, smooth muscle (Homo sapiens) (UniProt Q15746); experiment: Inhibition of smooth muscle MLCK assessed as residual activity at 10 uM by Cherenkov counting relative to control in presence of 50 uM ATP
In short: (§1)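 Single-concentration profiling at 10 μM in a 78-kinase panel. Kinase activity is expressed as a percentage of control assays run without compound.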

[2] = target: Serine/threonine-protein kinase pim-1 (Homo sapiens) (UniProt P11309); experiment: Inhibition of PIM1 assessed as residual activity at 10 uM by Cherenkov counting relative to control in presence of 20 uM ATP
[3] = target: Serine/threonine-protein kinase pim-3 (Homo sapiens) (UniProt Q86V86); experiment: Inhibition of PIM3 assessed as residual activity at 10 uM by Cherenkov counting relative to control in presence of 20 uM ATP
[4] = target: SRSF protein kinase 1 (Homo sapiens) (UniProt Q96SB4); experiment: Inhibition of SRPK1 assessed as residual activity at 10 uM by Cherenkov counting relative to control in presence of 50 uM ATP; in short: as §1
[5] = target: Homeodomain-interacting protein kinase 2 (Homo sapiens) (UniProt Q9H2X6); experiment: Inhibition of HIPK2 assessed as residual activity at 10 uM by Cherenkov counting relative to control in presence of 5 uM ATP
In short: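 Single-point profiling at 10 µM in a panel of 78 protein kinases. Kinase activity is expressed as a percentage relative to control assays without compound.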

[6] = target: Serine/threonine-protein kinase PAK 5 (Homo sapiens) (UniProt Q9P286); experiment: Inhibition of PAK5 assessed as residual activity at 10 uM by Cherenkov counting relative to control in presence of 20 uM ATP
[7] = target: Proto-oncogene tyrosine-protein kinase Src (Homo sapiens) (UniProt P12931); experiment: Inhibition of Src assessed as residual activity at 10 uM by Cherenkov counting relative to control in presence of 50 uM ATP; in short: as §1
[8] = target: Tyrosine-protein kinase Lck (Homo sapiens) (UniProt P06239); experiment: Inhibition of Lck assessed as residual activity at 10 uM by Cherenkov counting relative to control in presence of 50 uM ATP
[9] = target: T1, Inhibitor of nuclear factor kappa-B kinase subunit epsilon (Homo sapiens) (UniProt Q14164); experiment: Inhibition of IKKepsilon assessed as residual activity at 10 uM by Cherenkov counting relative to control in presence of 50 uM ATP
T1 sequence (whole entry): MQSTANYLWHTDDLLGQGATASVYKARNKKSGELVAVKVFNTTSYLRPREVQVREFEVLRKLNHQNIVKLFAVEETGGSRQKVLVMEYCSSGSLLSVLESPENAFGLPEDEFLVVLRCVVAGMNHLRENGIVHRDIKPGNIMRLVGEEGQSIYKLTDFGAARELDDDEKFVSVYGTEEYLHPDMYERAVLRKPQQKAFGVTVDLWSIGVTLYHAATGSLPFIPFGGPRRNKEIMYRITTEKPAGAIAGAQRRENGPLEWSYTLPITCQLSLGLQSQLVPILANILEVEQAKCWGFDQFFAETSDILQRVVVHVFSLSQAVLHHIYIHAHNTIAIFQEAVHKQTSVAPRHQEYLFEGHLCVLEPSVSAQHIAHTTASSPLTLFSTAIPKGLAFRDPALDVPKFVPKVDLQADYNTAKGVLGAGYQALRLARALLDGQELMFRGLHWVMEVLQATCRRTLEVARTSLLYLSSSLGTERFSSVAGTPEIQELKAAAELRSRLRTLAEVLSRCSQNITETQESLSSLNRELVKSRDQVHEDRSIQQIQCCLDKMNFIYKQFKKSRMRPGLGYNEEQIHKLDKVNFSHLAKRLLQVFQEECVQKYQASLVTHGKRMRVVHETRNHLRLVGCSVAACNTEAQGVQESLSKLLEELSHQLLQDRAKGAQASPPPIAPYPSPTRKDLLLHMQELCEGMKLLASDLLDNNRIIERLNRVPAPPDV

[10] = target: Cyclin-dependent kinase 2/cyclin A (Homo sapiens) (UniProt P24941+P20248+P78396); experiment: Inhibition of CDK2/cyclin A assessed as residual activity at 0.1 uM by Cherenkov counting relative to control in presence of 20 uM ATP; type: protein-complex assay
In short: (§2)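 Single-concentration screen at 0.1 µM across a panel of 76 protein kinases. Each kinase was run at an ATP concentration approximating its ATP Km. Results are % mean residual activity versus control assays without compound (n = 3 ± SD).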

[11] = target: Serine/threonine-protein kinase PLK1 (Homo sapiens) (UniProt P53350); experiment: Inhibition of PLK1 assessed as residual activity at 0.1 uM by Cherenkov counting relative to control in presence of 5 uM ATP
In short: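 Single-concentration screen at 0.1 μM in a 76-kinase panel. ATP for each kinase was set near its Km for ATP. Residual activity is given as a percentage of control assays without compound, mean of n = 3 ± SD.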

[12] = target: Aurora kinase B (Homo sapiens) (UniProt Q96GD4); experiment: Inhibition of Aurora B assessed as residual activity at 0.1 uM by Cherenkov counting relative to control in presence of 20 uM ATP; in short: as §2
[13] = target: T2, Serine/threonine-protein kinase Nek2 (Homo sapiens) (UniProt P51955); experiment: Inhibition of NEK2a assessed as residual activity at 0.1 uM by Cherenkov counting relative to control in presence of 50 uM ATP
T2 sequence (whole entry): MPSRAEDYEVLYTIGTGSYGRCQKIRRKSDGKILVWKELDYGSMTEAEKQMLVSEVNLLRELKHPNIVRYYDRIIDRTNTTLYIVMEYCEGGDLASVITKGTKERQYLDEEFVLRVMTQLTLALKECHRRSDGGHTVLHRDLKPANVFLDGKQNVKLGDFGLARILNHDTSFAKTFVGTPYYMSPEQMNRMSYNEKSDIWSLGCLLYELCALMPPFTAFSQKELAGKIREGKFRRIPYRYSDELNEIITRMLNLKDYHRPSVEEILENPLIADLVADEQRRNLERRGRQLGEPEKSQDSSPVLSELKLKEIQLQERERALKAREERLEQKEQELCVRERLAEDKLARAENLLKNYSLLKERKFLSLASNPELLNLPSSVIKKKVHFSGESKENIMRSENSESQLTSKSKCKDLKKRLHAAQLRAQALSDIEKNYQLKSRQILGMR
In short: (§3)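 Single-concentration selectivity screen at 0.1 μM against a panel of 76 protein kinases. Each kinase was run at an ATP level approximating its Km for ATP. Output is mean residual activity as % of the control assay without compound, n = 3 ± SD.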

[14] = target: Insulin receptor-related protein (Homo sapiens) (UniProt P14616); experiment: Inhibition of IRR assessed as residual activity at 0.1 uM by Cherenkov counting relative to control in presence of 5 uM ATP; in short: as §3

Sequence of Tyrosine-protein kinase Lck (Homo sapiens) (P06239 2-509 limits assumed): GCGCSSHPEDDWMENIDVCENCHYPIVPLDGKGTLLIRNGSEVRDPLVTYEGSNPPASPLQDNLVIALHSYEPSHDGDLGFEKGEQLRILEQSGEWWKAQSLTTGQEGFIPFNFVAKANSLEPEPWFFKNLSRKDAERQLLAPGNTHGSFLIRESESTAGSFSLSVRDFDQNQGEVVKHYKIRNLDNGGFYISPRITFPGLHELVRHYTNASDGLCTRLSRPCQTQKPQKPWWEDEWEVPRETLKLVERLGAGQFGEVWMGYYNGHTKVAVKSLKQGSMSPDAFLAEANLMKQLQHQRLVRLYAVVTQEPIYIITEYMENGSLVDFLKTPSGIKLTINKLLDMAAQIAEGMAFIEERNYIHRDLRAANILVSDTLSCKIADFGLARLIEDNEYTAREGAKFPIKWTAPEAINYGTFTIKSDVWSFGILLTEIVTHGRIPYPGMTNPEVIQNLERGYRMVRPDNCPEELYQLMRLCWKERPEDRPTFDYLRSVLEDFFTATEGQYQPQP
Sequence of Serine/threonine-protein kinase PLK1 (Homo sapiens) (P53350 whole entry): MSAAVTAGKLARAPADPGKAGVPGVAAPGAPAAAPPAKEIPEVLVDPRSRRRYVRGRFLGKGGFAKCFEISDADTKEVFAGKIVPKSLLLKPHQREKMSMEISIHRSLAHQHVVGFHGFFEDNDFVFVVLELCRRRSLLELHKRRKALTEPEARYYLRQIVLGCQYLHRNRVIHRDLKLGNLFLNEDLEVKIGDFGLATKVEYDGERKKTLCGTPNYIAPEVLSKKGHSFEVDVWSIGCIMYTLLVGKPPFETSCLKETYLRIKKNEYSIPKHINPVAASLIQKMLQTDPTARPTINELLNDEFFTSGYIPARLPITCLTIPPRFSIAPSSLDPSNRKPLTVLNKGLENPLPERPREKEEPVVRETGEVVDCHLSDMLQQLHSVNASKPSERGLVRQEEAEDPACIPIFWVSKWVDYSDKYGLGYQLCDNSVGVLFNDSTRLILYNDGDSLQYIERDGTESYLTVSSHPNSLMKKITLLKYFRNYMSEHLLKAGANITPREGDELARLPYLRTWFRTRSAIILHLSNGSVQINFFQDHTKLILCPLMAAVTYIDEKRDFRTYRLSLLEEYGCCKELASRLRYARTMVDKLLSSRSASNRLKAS
Sequence of Serine/threonine-protein kinase pim-1 (Homo sapiens) (P11309 whole entry, looked up): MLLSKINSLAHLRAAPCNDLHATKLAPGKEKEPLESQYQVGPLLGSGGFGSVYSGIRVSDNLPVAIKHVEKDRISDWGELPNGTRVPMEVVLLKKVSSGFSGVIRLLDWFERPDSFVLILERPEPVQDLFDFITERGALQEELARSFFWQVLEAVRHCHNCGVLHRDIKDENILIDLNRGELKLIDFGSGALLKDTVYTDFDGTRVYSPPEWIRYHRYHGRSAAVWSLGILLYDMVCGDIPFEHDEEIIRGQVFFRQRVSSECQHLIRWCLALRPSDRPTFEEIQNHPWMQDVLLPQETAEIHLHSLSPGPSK
Sequence of Serine/threonine-protein kinase PAK 5 (Homo sapiens) (Q9P286 whole entry, looked up): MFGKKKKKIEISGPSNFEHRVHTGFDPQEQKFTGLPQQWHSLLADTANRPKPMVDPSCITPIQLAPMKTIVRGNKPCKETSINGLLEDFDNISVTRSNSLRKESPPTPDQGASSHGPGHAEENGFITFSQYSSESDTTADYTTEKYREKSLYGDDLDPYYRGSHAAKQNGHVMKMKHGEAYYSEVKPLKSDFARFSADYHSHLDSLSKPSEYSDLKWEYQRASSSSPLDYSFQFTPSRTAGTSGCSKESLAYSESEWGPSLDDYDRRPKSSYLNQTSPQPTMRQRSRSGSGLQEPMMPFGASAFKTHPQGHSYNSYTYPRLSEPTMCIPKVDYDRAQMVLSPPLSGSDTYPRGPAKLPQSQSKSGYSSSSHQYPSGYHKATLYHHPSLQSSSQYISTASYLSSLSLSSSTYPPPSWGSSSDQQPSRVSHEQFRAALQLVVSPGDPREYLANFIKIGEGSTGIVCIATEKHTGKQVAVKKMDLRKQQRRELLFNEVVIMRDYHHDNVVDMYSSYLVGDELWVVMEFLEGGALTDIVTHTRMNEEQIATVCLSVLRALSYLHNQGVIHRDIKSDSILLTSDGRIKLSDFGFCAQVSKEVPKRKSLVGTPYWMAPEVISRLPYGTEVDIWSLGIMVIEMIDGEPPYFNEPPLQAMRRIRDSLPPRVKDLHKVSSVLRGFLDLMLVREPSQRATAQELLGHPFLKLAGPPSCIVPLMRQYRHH
Sequence of Myosin light chain kinase, smooth muscle (Homo sapiens) (Q15746 whole entry): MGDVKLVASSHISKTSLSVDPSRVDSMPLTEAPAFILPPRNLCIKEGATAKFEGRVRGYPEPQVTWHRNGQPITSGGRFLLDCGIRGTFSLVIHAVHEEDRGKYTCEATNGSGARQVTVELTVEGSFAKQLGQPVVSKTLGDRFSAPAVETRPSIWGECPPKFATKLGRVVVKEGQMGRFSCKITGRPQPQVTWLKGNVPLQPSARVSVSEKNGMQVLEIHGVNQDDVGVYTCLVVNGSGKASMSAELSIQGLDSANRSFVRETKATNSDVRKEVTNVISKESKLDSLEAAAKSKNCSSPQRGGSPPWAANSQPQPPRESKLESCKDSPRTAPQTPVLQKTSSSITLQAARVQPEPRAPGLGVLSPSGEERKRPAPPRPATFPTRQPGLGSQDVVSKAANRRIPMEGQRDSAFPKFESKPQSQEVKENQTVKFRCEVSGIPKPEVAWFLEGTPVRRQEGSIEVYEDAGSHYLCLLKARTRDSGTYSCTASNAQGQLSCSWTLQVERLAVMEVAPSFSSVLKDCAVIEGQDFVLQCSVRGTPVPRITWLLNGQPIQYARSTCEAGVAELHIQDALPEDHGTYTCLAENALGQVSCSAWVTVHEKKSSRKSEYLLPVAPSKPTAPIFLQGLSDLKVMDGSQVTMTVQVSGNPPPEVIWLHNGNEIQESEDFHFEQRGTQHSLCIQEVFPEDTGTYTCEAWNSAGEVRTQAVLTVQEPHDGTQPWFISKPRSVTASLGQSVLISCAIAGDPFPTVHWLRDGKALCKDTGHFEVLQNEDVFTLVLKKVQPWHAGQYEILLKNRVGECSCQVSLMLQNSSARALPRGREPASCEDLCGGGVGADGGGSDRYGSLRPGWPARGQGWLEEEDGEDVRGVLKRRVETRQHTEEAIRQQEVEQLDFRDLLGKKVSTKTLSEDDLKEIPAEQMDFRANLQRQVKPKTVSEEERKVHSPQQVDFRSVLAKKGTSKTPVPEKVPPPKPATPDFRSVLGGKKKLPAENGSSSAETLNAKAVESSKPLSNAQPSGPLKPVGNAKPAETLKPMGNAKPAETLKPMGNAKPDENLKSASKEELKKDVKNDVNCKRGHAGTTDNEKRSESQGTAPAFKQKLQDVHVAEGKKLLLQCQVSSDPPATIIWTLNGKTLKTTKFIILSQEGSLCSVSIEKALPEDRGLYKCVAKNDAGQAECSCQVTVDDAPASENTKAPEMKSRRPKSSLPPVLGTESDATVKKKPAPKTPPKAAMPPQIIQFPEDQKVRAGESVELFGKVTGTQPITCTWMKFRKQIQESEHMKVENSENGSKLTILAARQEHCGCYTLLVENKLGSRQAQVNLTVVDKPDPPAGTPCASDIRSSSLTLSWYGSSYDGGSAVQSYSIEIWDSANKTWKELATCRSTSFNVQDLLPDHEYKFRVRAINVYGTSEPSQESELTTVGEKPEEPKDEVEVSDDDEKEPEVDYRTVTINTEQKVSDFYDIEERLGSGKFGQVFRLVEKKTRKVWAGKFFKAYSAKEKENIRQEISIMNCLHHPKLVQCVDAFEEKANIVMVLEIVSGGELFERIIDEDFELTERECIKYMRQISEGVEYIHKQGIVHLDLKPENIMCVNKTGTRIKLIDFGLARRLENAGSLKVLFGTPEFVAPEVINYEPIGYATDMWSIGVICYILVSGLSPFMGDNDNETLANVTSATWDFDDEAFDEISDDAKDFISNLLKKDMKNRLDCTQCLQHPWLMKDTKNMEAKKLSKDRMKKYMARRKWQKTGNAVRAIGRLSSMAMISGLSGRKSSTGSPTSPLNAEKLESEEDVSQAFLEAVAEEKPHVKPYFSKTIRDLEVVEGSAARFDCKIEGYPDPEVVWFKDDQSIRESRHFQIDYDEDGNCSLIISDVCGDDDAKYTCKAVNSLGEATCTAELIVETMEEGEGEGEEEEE
Sequence of SRSF protein kinase 1 (Homo sapiens) (Q96SB4 whole entry): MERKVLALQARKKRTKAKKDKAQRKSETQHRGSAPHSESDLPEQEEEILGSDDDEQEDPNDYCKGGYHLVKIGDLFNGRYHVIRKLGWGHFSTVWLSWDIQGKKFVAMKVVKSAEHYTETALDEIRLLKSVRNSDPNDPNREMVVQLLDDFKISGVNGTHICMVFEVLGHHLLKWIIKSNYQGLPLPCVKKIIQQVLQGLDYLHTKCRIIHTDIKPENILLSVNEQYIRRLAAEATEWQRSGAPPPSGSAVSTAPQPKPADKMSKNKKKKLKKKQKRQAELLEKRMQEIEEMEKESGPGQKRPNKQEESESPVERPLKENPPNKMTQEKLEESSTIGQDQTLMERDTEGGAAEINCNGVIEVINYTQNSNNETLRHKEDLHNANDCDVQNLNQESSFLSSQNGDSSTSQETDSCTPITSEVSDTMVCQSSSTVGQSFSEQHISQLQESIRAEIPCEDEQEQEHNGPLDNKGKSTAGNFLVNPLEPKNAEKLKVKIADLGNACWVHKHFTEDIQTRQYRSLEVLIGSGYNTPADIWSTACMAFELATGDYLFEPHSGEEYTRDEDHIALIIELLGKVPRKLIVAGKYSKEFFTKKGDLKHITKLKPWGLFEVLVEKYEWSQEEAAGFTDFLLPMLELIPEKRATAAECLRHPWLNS

Row | Activity [1] | Activity [2] | Activity [3] | Activity [4] | Activity [5] | Activity [6] | Activity [7] | Activity [8] | Activity [9] | Activity [10] | Activity [11] | Activity [12] | Activity [13] | Activity [14] | Structure (SMILES)
1 | 110% | 89% | 78% | 86% | 103% | 94% | 90% | 64% | 71% | – | – | – | – | – | CC(C)c1noc(-c2ccc(F)cc2)c1-c1ccncc1
2 | 99% | 100% | 81% | 81% | 103% | 98% | 72% | 42% | 81% | – | – | – | – | – | CC(C)c1onc(-c2ccc(F)cc2)c1-c1ccncc1
3 | – | – | – | – | – | – | – | – | – | 115% | 110% | 93% | 92% | 83% | COc1ccc(/C=C/C(=O)Nc2cc(-c3[nH]c([S+](C)[O-])nc3-c3ccc(F)cc3)ccn2)c(OC)c1 (stereo not drawn)
4 | – | – | – | – | – | – | – | – | – | 112% | 97% | 93% | 91% | 61% | COc1ccc(/C=C/C(=O)Nc2cc(-c3[nH]c(SC)nc3-c3ccc(F)cc3)ccn2)c(OC)c1
